According to BindingDB's records for doi:10.1021/jm00001a007 (Sandoz Pharma, 1995):
Several values for one entry are separate records, joined by “and”; a condition that tells them apart may be missing. Equal values may be shown once. Where a name gives a salt, the structure may show the parent alone.

Key:
[1] = molecular target: D(2) dopamine receptor (Bos taurus, UniProt P20288); assay: Binding affinity towards Dopamine receptor D2 of calf striatal tissue using [3H]spiperone
How it was run: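 Calf striatal membranes, [3H]spiperone. Cinanserin (0.5 μM) masked 5-HT2A sites; nonspecific binding defined with haloperidol (5 μM). Displacement IC50 converted to KD (Cheng–Prusoff), reported as pKD.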

[2] = molecular target: D(1A) dopamine receptor (Bos taurus, UniProt Q95136); assay: Binding affinity towards Dopamine receptor D1 of calf striatal tissue using [3H]SCH-23390
D(1A) dopamine receptor, sequence (Q95136 whole entry): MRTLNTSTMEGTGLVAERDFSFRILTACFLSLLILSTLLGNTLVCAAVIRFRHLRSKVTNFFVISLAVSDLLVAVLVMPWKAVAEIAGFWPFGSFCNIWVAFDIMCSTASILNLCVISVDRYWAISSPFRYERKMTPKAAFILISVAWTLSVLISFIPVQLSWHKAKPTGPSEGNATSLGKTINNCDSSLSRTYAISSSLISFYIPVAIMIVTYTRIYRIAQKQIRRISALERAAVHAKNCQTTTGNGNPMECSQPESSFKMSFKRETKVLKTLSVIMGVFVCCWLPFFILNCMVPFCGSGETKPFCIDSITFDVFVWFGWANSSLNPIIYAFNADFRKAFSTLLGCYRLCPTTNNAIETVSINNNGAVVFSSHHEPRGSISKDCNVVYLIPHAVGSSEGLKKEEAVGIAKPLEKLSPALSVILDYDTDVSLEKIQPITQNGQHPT
How it was run: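 Calf striatal membranes, [3H]SCH-23390. Nonspecific binding defined with 1 μM unlabeled SCH-23390. IC50 from displacement curves converted via Cheng–Prusoff to KD, expressed as pKD.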

[3] = molecular target: 5-hydroxytryptamine 2A receptor; assay: Binding affinity towards 5-hydroxytryptamine 2A receptor in rat cortex preparations using [3H]ketanserin
How it was run: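 5-HT2 sites: rat cortex for 2A ([3H]ketanserin), porcine choroid plexus for 2C ([3H]mesulergine). Nonspecific binding defined with 10 μM mianserin. Displacement-curve IC50 converted to KD via Cheng–Prusoff; expressed as pKD.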

[4] = molecular target: T1, Alpha-2A adrenergic receptor (Bos taurus, UniProt Q28838); assay: Binding affinity towards Alpha-2 adrenergic receptor of calf brain cortex using [3H]clonidine
T1 sequence (Q28838 whole entry): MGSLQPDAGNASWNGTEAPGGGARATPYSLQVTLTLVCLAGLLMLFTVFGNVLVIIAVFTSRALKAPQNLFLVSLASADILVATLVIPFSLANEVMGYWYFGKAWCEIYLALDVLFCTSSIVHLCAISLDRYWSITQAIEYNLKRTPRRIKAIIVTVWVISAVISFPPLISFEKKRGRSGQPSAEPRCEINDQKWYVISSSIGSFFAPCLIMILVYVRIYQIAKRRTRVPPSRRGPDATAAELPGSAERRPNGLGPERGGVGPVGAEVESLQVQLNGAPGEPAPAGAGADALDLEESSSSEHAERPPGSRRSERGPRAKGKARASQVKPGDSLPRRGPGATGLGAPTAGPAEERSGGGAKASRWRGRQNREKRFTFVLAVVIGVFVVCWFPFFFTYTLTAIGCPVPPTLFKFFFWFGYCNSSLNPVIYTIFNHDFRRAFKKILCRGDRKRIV
How it was run: (§1)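 Membranes from fresh calf brain cortex. Nonspecific binding defined with 10 μM phentolamine for α1 ([3H]prazosin) and with 1 μM unlabeled clonidine for α2 ([3H]clonidine). IC50 converted to KD (Cheng–Prusoff), given as pKD.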

[5] = molecular target: T2, Alpha-1A adrenergic receptor (Bos taurus, UniProt P18130); assay: Binding affinity towards Alpha-1 adrenergic receptor of calf brain cortex using [3H]prazosin; how it was run: as §1
T2 sequence (P18130 whole entry): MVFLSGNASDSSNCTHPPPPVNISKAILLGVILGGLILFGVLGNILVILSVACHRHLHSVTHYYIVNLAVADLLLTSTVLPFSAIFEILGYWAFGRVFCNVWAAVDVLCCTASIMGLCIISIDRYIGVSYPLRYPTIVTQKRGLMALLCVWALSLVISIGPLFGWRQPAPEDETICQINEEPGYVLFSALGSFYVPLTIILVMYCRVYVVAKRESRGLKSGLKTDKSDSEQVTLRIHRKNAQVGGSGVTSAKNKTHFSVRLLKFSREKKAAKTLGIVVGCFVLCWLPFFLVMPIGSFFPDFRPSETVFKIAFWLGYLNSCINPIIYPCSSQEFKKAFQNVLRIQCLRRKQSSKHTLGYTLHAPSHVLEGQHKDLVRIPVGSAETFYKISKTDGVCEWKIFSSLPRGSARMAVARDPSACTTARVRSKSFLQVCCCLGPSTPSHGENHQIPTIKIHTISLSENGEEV

D(2) dopamine receptor, sequence (P20288 whole entry): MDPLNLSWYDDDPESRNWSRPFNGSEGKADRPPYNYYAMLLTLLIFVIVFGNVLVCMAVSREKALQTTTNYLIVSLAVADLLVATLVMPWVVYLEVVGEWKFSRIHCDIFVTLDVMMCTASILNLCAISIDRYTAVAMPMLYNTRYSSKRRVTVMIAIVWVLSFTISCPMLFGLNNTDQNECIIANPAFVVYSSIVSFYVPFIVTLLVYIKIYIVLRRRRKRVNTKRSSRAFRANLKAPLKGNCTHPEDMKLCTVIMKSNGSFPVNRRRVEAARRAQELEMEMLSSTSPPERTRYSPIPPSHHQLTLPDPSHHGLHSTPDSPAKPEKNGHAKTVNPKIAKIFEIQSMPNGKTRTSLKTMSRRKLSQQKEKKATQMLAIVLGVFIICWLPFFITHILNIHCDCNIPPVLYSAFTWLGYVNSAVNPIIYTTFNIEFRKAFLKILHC

## CN1CC[C@@H]2CN3CCc4cccc(c43)[C@@H]2C1 [SDZ SER 082 FUMARATE]
[1]
  Kd: < 10000 nM
[2]
  Kd: < 10000 nM
[3]
  Kd: 631 nM
[4]
  Kd: 999 nM and 1000 nM
[5]
  Kd: 1000 nM and 999 nM
